{"data": "Assay results gathered from unrelated publications", "KDR": "Vascular endothelial growth factor receptor 2 (KDR, Homo sapiens, UniProt P35968)", "PIP5K1A": "Phosphatidylinositol 4-phosphate 5-kinase type-1 alpha (PIP5K1A, Homo sapiens, UniProt Q99755)", "note": "Lines come from different studies, so protocols differ."}
{"SMILES": "CC1=C(/C=C/C(C)=C/C=C/C(C)=C/C=C/C=C(C)/C=C/C=C(C)/C=C/C2=C(C)CCCC2(C)C)C(C)(C)CCC1", "target": "KDR", "assay": "enzyme activity, inhibitor, TR-FRET", "setting": "40 µM", "endpoint": "inhibition", "result": "-6.3%"}
{"SMILES": "COc1ccc2oc(-c3ccc4nc(N)oc4c3)c/c(=N\\c3ccccc3NC(=O)CCN)c2c1", "target": "Activin receptor type-1-like (ACVRL1, Homo sapiens, UniProt P37023)", "assay": "binding", "setting": "1 µM", "endpoint": "remaining binding", "result": "106%"}
{"SMILES": "CC(C)c1ccc(Sc2ccc3nnc(C(F)(F)F)n3n2)cc1", "target": "Glutamate NMDA receptor; Grin1/Grin2a (Grin1/Grin2a, Rattus norvegicus, UniProt P35439+Q00959)", "assay": "ion current, two-electrode voltage clamp", "setting": "30 µM, oocytes", "endpoint": "remaining activity", "result": "97%"}
{"SMILES": "COc1ccc(-c2cc(=O)c3c(O)cc(O[C@@H]4O[C@H](CO[C@@H]5O[C@@H](C)[C@H](O)[C@@H](O)[C@H]5O)[C@@H](O)[C@H](O)[C@H]4O)cc3o2)cc1O", "target": "KDR", "assay": "enzyme activity, inhibitor, TR-FRET", "setting": "40 µM", "endpoint": "inhibition", "result": "51.5%"}
{"SMILES": "C1=C/COCc2cc(ccc2OCCN2CCCC2)Nc2nccc(n2)-c2cccc(c2)COC/1", "target": "1-phosphatidylinositol 3-phosphate 5-kinase (PIKFYVE, Homo sapiens, UniProt Q9Y2I7)", "assay": "cell-free assay", "setting": "0.1 µM", "endpoint": "remaining signal", "result": "17%"}
{"SMILES": "Cc1cc(O)c(-c2ccc([C@@H](C)CN(C)C)cc2)c2c1[nH]c(=O)c1sccc12", "target": "Serine/threonine-protein kinase Nek4 (NEK4, Homo sapiens, UniProt P51957)", "assay": "enzyme activity, inhibitor", "setting": "0.1 µM", "endpoint": "inhibition", "result": "0.965%"}
{"SMILES": "CC(=O)/C=C/C=C(C)/C=C/C1=C(C)CC(O)CC1(C)C (stereo in doubt)", "target": "D14 (Oryza sativa, UniProt Q10QA5)", "assay": "thermal stability, DSF", "setting": "10 µM", "endpoint": "ΔTm", "result": "2.75 °C"}
{"SMILES": "Cc1cc(S(=O)(=O)N[C@H]2CC[C@H](CN3CCN(c4ccc(C5CCC(=O)NC5=O)cc4F)CC3)CC2)ccc1Nc1ncc(C(F)(F)F)c(N2CCC[C@](C)(O)C2)n1 (stereo partly drawn)", "target": "PIP5K1A", "assay": "binding, competition with immobilised ligand", "setting": "1 µM", "endpoint": "remaining binding", "result": "70%"}
{"SMILES": "CC(=O)ON=C1C=CC(=C(C#N)c2ccccc2)C=C1", "target": "Glycogen synthase kinase-3 beta (GSK3B, Homo sapiens, UniProt P49841)", "assay": "enzyme activity, inhibitor, ADP detection", "setting": "20 µM", "endpoint": "activity vs control", "result": "82%"}
{"SMILES": "CNS(=O)(=O)c1ccc(Nc2ncc(C(F)(F)F)c(N3CCC[C@](C)(O)C3)n2)c(C)c1", "target": "PIP5K1A", "assay": "binding, competition with immobilised ligand", "setting": "1 µM", "endpoint": "remaining binding", "result": "100%"}
{"SMILES": "CCN1/C(=C/C(C)=O)Sc2ccc(F)cc21", "target": "Vasopressin V1b receptor (AVPR1B, Homo sapiens, UniProt P47901)", "assay": "ligand displacement, radioligand", "setting": "10 µM", "endpoint": "inhibition", "result": "2.63%"}
{"SMILES": "CCCCC(=O)Nc1ccc(-c2ccc3ncn(CCC)c(=O)c3c2)cn1", "target": "Interleukin-1 receptor-associated kinase 3 (IRAK3, Homo sapiens, UniProt Q9Y616)", "assay": "binding, competition with immobilised ligand", "setting": "0.5 µM", "endpoint": "remaining binding", "result": "99%"}
